These entries were drawn from the full list.
HKDC1 act – increases human hexokinase HKDC1 activity; Q2TB90; recombinant HKDC1, G6PDH/diaphorase resazurin fluorescence; hits give low values; hit rate 0.056% among 340,000; activity change, negative = activation, % at 20 µM; AID 493187;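 active = activation of 40% or more at 20 µM, a change of -40% or lower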
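System: in-house human HKDC1 enzyme, G6PDH and diaphorase coupling enzymes; Quantity: 5 µg/mL HKDC1 final; Buffer or medium: Tris/MgCl2 buffer, pH 8.0; Dosing: single compound dose of 20 µM, 1% DMSO final; Times: 90 min reaction at room temperature, dark; Detection: coupled resazurin-to-resorufin fluorescence, Ex 525/Em 613 nm.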
Of the large screens only hits and unclear results are named; the others gave an inactive call.

O=C1C(Cl)=C(N2CCC(C(=O)O)CC2)C(=O)c2ccccc21	none
CCn1c2ccccc2c2nc3cc(S(=O)(=O)N4CCOCC4)ccc3nc21	HKDC1 act -60.6
N=C1/C(=C\c2coc3ccccc3c2=O)C(=O)N=C2SC(c3ccncc3)=NN12	none
CC(C)c1nc2oc3c(NCC4CCCO4)ncnc3c2c2c1COC(C)(C)C2 (stereo not given)	none
Cc1ccc(S(=O)(=O)/N=C2\C=C(Nc3cccc(C(=O)O)c3)C(=O)c3ccccc32)cc1	none
COc1cc2c(cc1OC)C(c1cc(Br)ccc1F)N(C(=O)CCl)CC2 (stereo not given)	none
O=C(O)CSc1cc(NS(=O)(=O)c2cccc([N+](=O)[O-])c2)c2ccccc2c1O	none
O=C(O)c1cc(O)c2c(c1)[C@@H]([C@H]1c3cc(C(=O)O)cc(O)c3C(=O)c3c(O[C@@H]4O[C@H](CO)[C@@H](O)[C@H](O)[C@H]4O)cccc31)c1cccc(O[C@@H]3O[C@H](CO)[C@@H](O)[C@H](O)[C@H]3O)c1C2=O	none
O=C(O)c1ccccc1-c1c2cc(I)c(=O)c(I)c-2oc2c(I)c(O)c(I)cc12	none
O=C(Sc1nnc(-c2ccccc2)o1)N1c2ccccc2Sc2ccccc21	none
Cc1ccc(S(=O)(=O)N(C(=O)c2ccco2)c2cc3sc(=O)oc3c3ccccc23)cc1	none
Cc1ccc(N=C2C(=S)N(c3ccc(C)cc3)C(=N)N2/N=C/c2ccc(Cl)cc2)cc1	HKDC1 act -119
Oc1ccc(O)c(Cc2nc3ccccc3s2)c1	none
Cn1c(SSc2ccc(-c3cccnc3)n2C)ccc1-c1cccnc1	HKDC1 act -341
COc1ccc(OC(=O)N2C/C(=C/c3ccccc3)C(=O)/C(=C\c3ccccc3)C2)cc1	none
CC(C)(C)c1c(Cl)c(O)c(-c2ccccc2)c(=O)n1-c1ccccc1	none
COc1ccc(NC(=O)Cc2c[nH]c3ccccc23)cc1S(=O)(=O)N1CCCCC1	none
CCCC(NC(=O)Cc1c(C)c2cc3c(C)c(C)oc3c(C)c2oc1=O)C(=O)N[C@@H](Cc1ccccc1)C(=O)O (stereo not given in full)	none
COc1cc(OC)c(OC)cc1CCC(C)NCCC(c1ccccc1)c1ccccc1 (stereo not given)	none
COc1cc(/C=C2\SC(=S)N(c3cccnc3)C2=O)ccc1O	none
CCCCCCCCCC(=O)NNC(=O)c1c(O)c2ccccc2n(CC)c1=O	HKDC1 act -41
O=C(O)c1cc(N2N=C(C(F)(F)F)/C(=C/C=C/c3ccco3)C2=O)ccc1Cl	none
CCN(CC)S(=O)(=O)c1cccc(C(=O)N/N=C(\C)c2ccc(O)cc2O)c1	HKDC1 act -43
Fc1ccccc1N=C1NN=C(c2ccccc2)CS1	HKDC1 act -82
O=C1C(Cl)=C(N2CCN(c3ccccc3[N+](=O)[O-])CC2)C(=O)c2ccccc21	none
O=NNc1nc2ccccc2n1Cc1ccccc1	HKDC1 act -40
Cc1[nH]c2ccccc2c1C(C#N)(C#N)C1C(=O)c2ccccc2C1=O	none
O=C1CSC(=S)N1Nc1ccccc1	HKDC1 act -44.4
Cc1cc(C(=O)N=Nc2c(O)n(C(C)C)c3ccccc23)n[nH]1	none
O=C(NCCc1ccccc1)c1cnn2c(C(F)F)cc(C3CC3)nc12	none
O=C(CNC(=O)c1cccs1)N/N=C/c1ccc(O)cc1O	HKDC1 act -46.4
C=CC(=O)N1C/C(=C/c2ccc(Cl)cc2)C(=O)/C(=C\c2ccc(Cl)cc2)C1	none
Cc1ccc(S(=O)(=O)N2CCN(C(=O)CN3C(=O)NC4(CCCCC4)C3=O)CC2)c(C)c1	none
O=C(N/N=C/c1ccc(O)cc1O)c1ccc(CN2C(=O)c3cccc4cccc2c34)cc1	HKDC1 act -41.1
COc1cc(C2c3c([nH]c(=O)[nH]c3=O)Nc3ccc4ccccc4c32)cc(OC)c1OC (stereo not given)	none
Cc1c(Cc2ccccc2)sc(NC(=O)Cc2ccccc2)c1C(N)=O	HKDC1 act -52
O=C(O)c1cccc(-n2cccc2/C=C2/NC(=O)N(c3ccc(Cl)cc3)C2=O)c1	none
CC1CCCN(C(=O)COC(=O)c2cc([N+](=O)[O-])ccc2N2CCOCC2)C1 (stereo not given)	none
CSc1nc(N(CCO)CCO)c2sc3nc(-c4ccco4)c4c(c3c2n1)CCC4	none
CC(=O)Nc1ccc(NC2=C/C(=N/S(=O)(=O)c3cccs3)c3ccccc3C2=O)cc1	none
Cc1cc2c(N)cccc2nn1	none
O=c1cc(O)c2sc(Nc3ccc(F)c(Cl)c3)nc2[nH]1	none
O=C1C(Nc2ccccc2)=C/C(=N/S(=O)(=O)c2cccs2)c2ccccc21	none
C=CCNC(=S)N/N=C(\C)c1ccccn1	HKDC1 act -44
O=C(NC(=S)NNC(=O)c1ccccc1O)c1ccco1	HKDC1 act -44.1
CCCCNCCOCCOc1ccccc1-c1ccccc1	HKDC1 act -59
COc1cc2c(cc1OC)-c1cc(NCc3ccccn3)nc(=O)n1CC2	none
O=C1NN(c2ccccc2)C(=O)/C1=C/c1ccc(Sc2ccc(Cl)cc2)o1	none
COc1cc(/C=C2\SC(c3ccccc3)=NC2=O)cc(Cl)c1O	none
COCCN1C=C2C(=O)C(C)(OC(=O)CCC(=O)OC)C(=O)C(Br)=C2C=C1c1ccc(OC)cc1 (stereo not given)	none
Cc1cc(C(F)F)n2ncc(C(=O)NCCc3ccc(Cl)cc3)c2n1	none
Oc1ccc2ccccc2c1/C=N/c1nccs1	none
NC(=NCCCCCCN=C(N)/N=C(\N)Nc1ccc(Cl)cc1)/N=C(\N)Nc1ccc(Cl)cc1	none
CC1(OC(=O)C2CCCC2)C(=O)C=C2C=C(c3ccsc3)N(CCc3c[nH]c4ccccc34)C=C2C1=O (stereo not given)	none
Cc1cc(C)c(S(=O)(=O)/N=C2/C=C(Sc3ncn[nH]3)C(=O)c3ccccc32)cc1C	none
NC(=O)C1CCN(C2=C(Cl)C(=O)c3ccccc3C2=O)CC1	none
O=C(O)c1ccc(N2C(=O)/C(=C/c3ccc(-c4ccc([N+](=O)[O-])cc4)o3)C=C2c2ccccc2)cc1	none
COc1cccc(OC)c1-c1nn2c(-c3cc(-c4ccccc4)n[nH]3)nnc2s1	none
CC(=O)N1c2ccc(Cl)cc2C2C=CCC2C1c1cccc2ccccc12 (stereo not given)	none
COc1ccc2c(c1)/C(=C\c1cccc(/C=C3/C(=O)Nc4ccc(OC)cc43)n1)C(=O)N2	none
CC(=O)N(C1=C(Cl)C(=O)c2ccccc2C1=O)C1CCCCC1	none
Cc1c(N=C2C=CC(=O)c3ccccc32)c(=O)n(-c2ccccc2)n1C	none
O=C(CN(C(=O)CCC(=O)Nc1ccccn1)c1ccc2c(c1)OCO2)NCc1ccc(F)cc1	HKDC1 act -46
O=Cc1[nH]c2ccccc2c1N(C(=O)CCl)c1ccccc1	none
Cc1ccc(NC(=O)CN2C(=O)S/C(=C/c3ccc(-c4cc(C(=O)O)ccc4C)o3)C2=O)cc1C	none
CC(CCC(C)C(C)(C)C)[C@@H]1CC[C@H]2C3C[C@H](OS(O)(=S)=S)[C@H]4C[C@H](OS(O)(=S)=S)[C@@H](OS(O)(=S)=S)C[C@]4(C)[C@H]3CC[C@]12C (stereo partly drawn) (tested in a mixture with another compound)	none
O=S(=O)(c1cccc(COc2ccc(Cl)cc2Cl)c1)N1CCOCC1	none
COC(=O)c1c(NC(C)=O)sc(Cc2ccccc2)c1C	HKDC1 act -77
Cc1ccc(C)c(-n2nnnc2Sc2nnnn2-c2ccccc2)c1	none
Cc1nc2c(c(=O)c3ccccc3n2C)c(=O)n1-c1ccccc1	none
CCN(CC)Cc1cc(O)c(CN(CC)CC)cc1O	none
O=C(Nc1ccc(Cl)c(Cl)c1)Nc1nnc(-c2ccncc2)s1	none
